Source: PubChem BioAssay
PMI act satM6P: increases human PMI activity with near-saturating mannose 6-phosphate | activation factor at 20 µM | AID 1216 | coupled PMI enzyme assay, resazurin fluorescence, 20 min; hits give high values; 1 = untreated enzyme, 0 = substrate-free blank | actives 0.34% (n = 190,000);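 active = activation factor of 2 or more at 20 µM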
Target sequence (P34949 whole entry, looked up): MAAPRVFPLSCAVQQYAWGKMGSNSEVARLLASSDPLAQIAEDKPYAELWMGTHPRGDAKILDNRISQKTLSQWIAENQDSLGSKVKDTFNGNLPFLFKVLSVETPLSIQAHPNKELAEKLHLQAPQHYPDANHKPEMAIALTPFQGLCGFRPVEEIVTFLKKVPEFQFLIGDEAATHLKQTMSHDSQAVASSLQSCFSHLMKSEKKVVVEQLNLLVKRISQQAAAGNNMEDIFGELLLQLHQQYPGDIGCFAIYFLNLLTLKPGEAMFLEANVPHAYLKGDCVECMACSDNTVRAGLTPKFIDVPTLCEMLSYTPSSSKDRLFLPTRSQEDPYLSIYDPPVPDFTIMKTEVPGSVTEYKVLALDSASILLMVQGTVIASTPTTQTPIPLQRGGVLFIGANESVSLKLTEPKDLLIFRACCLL
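Technique: Diaphorase-driven resazurin-to-resorufin fluorescence, excitation 544, emission 590 nm | Assay system: Human PMI in coupled enzyme assay | Times: Enzyme reaction with compound 20 min at room temperature | Medium: HEPES-buffered pH 7.4 with magnesium and detergent | Reagent: Mannose-6-phosphate 1.0 mM (near-saturating) plus 0.22 mM NADP+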
WT yeast gro inh: growth inhibition of WT yeast, mitochondrial fusion screen; AID 1362; inhibition, % at 10 µM; mitochondrial fusion phenotypic screen, WT strain; actives 2.1% (n = 190,000); in the data active = inhibition above about 58%; tested in S. cerevisiae
PMI activator: activators of human phosphomannose isomerase. P34949. purified human PMI, coupled resazurin fluorescence, 20 min; hits give high values; 1 = vehicle control, 0 substrate-free wells. activation factor at 20 µM. actives 0.005% (n = 190,000);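 active = activation factor of 2 or more at 20 µM, relative to plate controls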
Diaphorase act: diaphorase activation or chemical reduction counter-screen | Diaphorase/resazurin coupled assay, resorufin fluorescence, 16 min; hits give high values; 1 = vehicle wells, 0 = NADH-free wells | activation factor at 20 µM | actives 0.005% (n = 190,000);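 active = diaphorase activity raised at least twofold by the compound at 20 µM; inactive = activation factor below 2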
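Test system: Clostridium kluyveri diaphorase, purified enzyme; input: enzyme 0.07 U/mL final; buffer or medium: 50 mM HEPES pH 7.4 with 4.542 mM MgCl2, 0.005% Tween 20; also added: 0.114 mM NADH and 0.1 mM resazurin, final amounts; schedule: 16 min enzyme reaction, ambient temperature; technique: fluorescence of resorufin, 544 nm excitation, 590 nm emission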
Lmaj promast: reduces viability of Leishmania major promastigotes | resazurin fluorescence viability | inhibition, % at 10 µM | actives 9% (n = 200,000) | AID 1063; in the data active = inhibition above about 50%;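 also: promastigotes grown with compound for 44 hours at 28 °C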
An asterisk follows results filed as active; . = not tested or not shown. A selection: hits, their analogues and other compounds. The true share with any hit is near 10%.

SMILES | PMI act satM6P | WT yeast gro inh | PMI activator | Diaphorase act | Lmaj promast
Cc1cc(/C=N/n2cnnc2)c(C)n1-c1ccc(OCc2ccc(F)cc2)cc1 | 0.8 | 62.1* | 0.9 | 0.7 | 76.6*
COc1ccc(-c2cc(-c3cc(C)ccc3O)[nH]n2)cc1 | 0.9 | 45.9 | 0.9 | 0.7 | 23.9
COC(=O)C1=CN(CCOC23CC4CC(CC(C4)C2)C3)C=C(C(=O)OC)C1c1ccsc1 | 1 | 67.8* | 1 | 0.9 | 15.3
S=C(NCCCn1ccnc1)NC1CCCCC1 | 1.1 | -13.5 | 1.1 | 0.9 | -3.7
O=C(C[n+]1cc(-c2ccccc2)n2c1CCCCC2)c1ccc(Br)cc1 | 1 | 8.7 | 1 | 1.1 | 98.7*
CC(C)(C)c1ccc(NC(=O)CNC2CCCc3ccccc32)cc1 (stereo not drawn) | 1 | 81.1* | 1.1 | 1 | 2.4
CCOC(=O)C1(Cc2ccccc2)CCCN(C2CCN(C(C)=O)CC2)C1 (stereo not drawn) | 1 | -7.7 | 1 | 1 | 79.3*
O=C(CSCc1ccccc1)N/N=C/c1cc2c(cc1Br)OCO2 | 1 | -0.3 | 0.9 | 0.9 | 23.5
O=C(Nc1ccc(F)cc1)c1ccccc1S(=O)(=O)c1ccccc1[N+](=O)[O-] | 1.1 | 20.7 | 1 | 0.9 | 57.9*
Cc1cccc(C)c1NC(=S)NC(C)CCc1ccccc1 (stereo not drawn) | 1.1 | 72.9* | 1 | 0.9 | 60.5*
NNC(=O)c1cccc(COc2ccccc2Br)c1 | 1 | 44.0 | 1 | 0.8 | -4.4
COc1cc(OC)c(C(=O)NCCCN2CCOCC2)cc1OC | 1 | -13.6 | 1 | 1 | -0.3
CN1/C(=C\C(=O)COC(=O)c2ccco2)C(C)(C)c2ccccc21 | 1 | 17.0 | 1 | 0.8 | 13.4
CCCCNC(=O)NNC(=O)COc1cccc(C)c1C | 1.1 | -14.7 | 1 | 0.9 | -6.8
CCOC(=O)c1ccc2ncc(C(=O)OCC)c(NCCCN3CCOCC3)c2c1 | 0.9 | 18.6 | 0.9 | 1.1 | 59.7*
O=C(C1CC1)N(Cc1ccco1)c1nc(-c2ccccc2)cs1 | 0.9 | 35.8 | 0.9 | 0.8 | 57.8*
Cc1ccc(NC(=O)C2C3/C=C\CCCCC32)cc1C (stereo not drawn) | 1 | -1.4 | 1 | 0.9 | 0.6
Cc1ccc(-n2c(=O)c3c(n4cnnc24)-c2ccccc2CC32CCCCC2)cc1 | 1 | 23.8 | 0.8 | 0.8 | 95.8*
Cc1cc(C(=O)CCl)c(C)n1-c1c(C)n(C)n(-c2ccccc2)c1=O | 1.1 | 0.8 | 1.2 | 1 | 66.6*
CC(=O)N1CCN(c2nc(CC(C)C)c3c(c2C#N)CCC3)CC1 | 1 | -9.9 | 1.1 | 1 | 8.6
COc1ccc(/C=c2\s/c(=C(/C#N)C(=O)NCc3ccco3)n(-c3ccccc3)c2=O)cc1 | 0.9 | 3.7 | 0.9 | 0.9 | 61.9*
CCc1ccc(-c2c(C)sc(NC(=O)C3CCC3)c2C#N)cc1 | 0.9 | -13.3 | 0.8 | 1 | 50.4*
COCc1cc(CN2CCCC2)c(O)c2ncccc12 | 0.6 | 3.2 | 0.6 | 0.6 | 100.5*
CCO[C@@H]1OC(C(=O)NC2CC2)=C[C@H](c2ccc(C(F)(F)F)cc2)[C@H]1CCCO | 1 | 12.2 | 1 | 1 | 3.7
C=CCNCCCCOc1ccc(C)cc1[N+](=O)[O-] | 0.9 | -13.7 | 0.9 | 0.8 | 61.4*
SMILES | PMI act satM6P | WT yeast gro inh | PMI activator | Diaphorase act | Lmaj promast
COc1ccc(NC(C#N)c2ccc(OC)cc2)cc1 (stereo not drawn) | 0.9 | . | 0.9 | 0.9 | 91.2*
CCCCc1ccc(/C=C2\C(=O)c3ccccc3C(O)=C2C(=O)OCC)cc1 | 1.2 | 72.3* | 1 | 0.6 | 12.4
Cc1c(CN(C)C)c2c(n1C)C(=O)c1ccc(Br)cc1-2 | 0.9 | -2.7 | 1 | 0.8 | 69.8*
COc1ccc(Cc2noc(CN(C)CC3(N4CCOCC4)CCCCC3)n2)cc1OC | 0.9 | 10.8 | 0.9 | 0.8 | 0.8
CC1(C)Cc2c(C#N)c(N3CCN(C(=O)c4ccco4)CC3)nc(Cc3ccccc3)c2CO1 | 1 | 2.9 | 1 | 0.8 | 89.6*
CC1(C)OC(=O)C(=NNc2ccc(Cl)cc2)C(=O)O1 | 1.1 | 15.4 | 1 | 1 | -6.5
COc1ccc(-c2nc(CN(CC3CCC(=O)N3)C(C)C)c(C)o2)c(C)c1C (stereo not drawn) | 0.9 | 22.9 | 0.9 | 0.8 | 79.2*
Cc1ccc(N/N=C(\Cc2nc3ccccc3[nH]2)c2ccccc2)cc1 | 2.2* | 16.9 | 1.5 | 0.9 | 88.0*
COc1ccc(CCC(=O)N2CCCSC2=Nc2ccc(C(C)=O)cc2)cc1 | 0.9 | -5.6 | 0.8 | 0.9 | 97.8*
O=C(Cc1c(Cl)cccc1Cl)Nc1cccnc1 | 1 | -3.0 | 1.1 | 0.9 | -2.9
COc1cc(CN2CCC(C(=O)NC3CCCC3)CC2)cc(Br)c1O | 0.9 | 12.7 | 0.8 | 0.8 | 15.6
CC(C)SCCCCOc1ccc2ccccc2c1 | 0.9 | 31.4 | 0.8 | 0.9 | 72.0*
CC(=O)Oc1ccc2oc(=O)c3c(c2c1)CCCN3C(=O)CN1CCOCC1 | 1.1 | -8.0 | 1 | 1 | -10.3
Cn1cnc2c(NCc3ccco3)ncnc21 | 1 | -3.6 | 1.1 | 0.9 | -4.7
COc1ccc([N+](=O)[O-])cc1NC(=O)COC(=O)c1ccccc1C(=O)c1ccccc1 | 0.9 | 1.2 | 0.9 | 0.7 | 92.2*
O=C(O)COc1ccccc1C(Nc1cccnc1)c1cc(Cl)c2cccnc2c1O (stereo not drawn) | 0.7 | -4.1 | 0.7 | 0.4 | -4.7
N=C1S/C(=C\c2ccco2)C(=O)N1c1nccs1 | 1.1 | 71.8 | 1.4 | 0.6 | 90.5*
Cc1ccc(S(=O)(=O)Nc2cc(C(C(=O)OC(C)C)C(=O)C(F)(F)F)c(O)c3ccccc23)c(C)c1 (stereo not drawn) | 0.6 | 36.9 | 0.8 | 0.7 | 92.0*
CC(C)N(C(=S)NCc1ccccc1)C(C)C | 0.9 | -14.7 | 0.9 | 1 | 2.0
Cc1ccc2cccc(S(=O)(=O)Nc3ccc4c(c3)OCO4)c2n1 | 0.9 | -9.1 | 0.8 | 0.8 | 95.6*
O=C(/C=C/c1c[nH]c2ccccc12)c1cccc2ccccc12 | 0.6 | 61.5* | 0.8 | 0.7 | 7.9
CC1CCCCN1S(=O)(=O)c1ccc(C(=O)Nc2nnc(-c3ccccn3)o2)cc1 (stereo not drawn) | 1.1 | 13.3 | 1.2 | 0.8 | 5.9
COc1ccc(/C=C2\CCc3ccccc3C2=O)cc1Cn1nc(C)cc1C | 0.8 | 80.0* | 0.7 | 0.7 | 74.3*
Cc1cc(C)cc(N(CC(=O)NC(C)(C)C)C(=O)CNC(=O)c2cccs2)c1 | 1.1 | -2.9 | 1 | 1.1 | -2.1
CN1CCN(S(=O)(=O)c2cccc(C(=O)Nc3nc(-c4ccccc4)cs3)c2)CC1 | 0.9 | 10.3 | 0.9 | 0.9 | 45.0
COc1ccccc1NC(=O)CN1CCN(c2ccccc2)CC1 | 0.9 | -6.0 | 0.9 | 0.9 | -0.4
